Source: ChEMBL document CHEMBL4396947, “Synthesis and characterization of novel isoform-selective IP6K1 inhibitors” (Bioorg Med Chem Lett, 2019)

How the values were obtained:
[1] = target: Epidermal growth factor receptor (Homo sapiens) (UniProt P00533); assay: Inhibition of recombinant human EGFR (696 to end residues) assessed as residual activity at 10 uM using poly (Glu,Tyr) 4:1 as substrate incubated for 40 mins in presence of [gamma-33P]ATP at Km concentration by radiometric assay relative to control
[2] = target: Ephrin type-B receptor 4 (Homo sapiens) (UniProt P54760); assay: Inhibition of recombinant human EPHB4 (561 to end residues) assessed as residual activity at 10 uM using poly (Glu,Tyr) 4:1 as substrate incubated for 40 mins in presence of [gamma-33P]ATP at Km concentration by radiometric assay relative to control
[3] = target: Tyrosine-protein kinase receptor TYRO3 (Homo sapiens) (UniProt Q06418); assay: Inhibition of recombinant human RSE (451 to end residues) assessed as residual activity at 10 uM using KVEKIGEGTYGVV as substrate incubated for 40 mins in presence of [gamma-33P]ATP at Km concentration by scintillation counting method relative to control
[4] = target: Ribosomal protein S6 kinase alpha-4 (Homo sapiens) (UniProt O75676); assay: Inhibition of full length recombinant human MSK2 assessed as residual activity at 10 uM using GRPRTSSFAEGKK as substrate incubated for 40 mins in presence of [gamma-33P]ATP at Km concentration by radiometric assay relative to control
[5] = target: Tyrosine-protein kinase JAK2 (Homo sapiens) (UniProt O60674); assay: Inhibition of human recombinant JAK2 (808 to end residues) assessed as residual activity at 10 uM using KTFCGTPEYLAPE as substrate incubated for 40 mins in presence of [gamma-33P]ATP at Km concentration by radiometric assay relative to control
[6] = target: CDK9/cyclin T1 (Homo sapiens) (UniProt O60563+P50750); assay: Inhibition of recombinant full length human CDK9/CyclinT1 assessed as residual activity at 10 uM using KTFCGTPEYLAPE as substrate incubated for 40 mins in presence of [gamma-33P]ATP at Km concentration by radiometric assay relative to control; format: protein-complex assay
[7] = target: Serine/threonine-protein kinase Chk1 (Homo sapiens) (UniProt O14757); assay: Inhibition of human full length recombinant CHK1 assessed as residual activity at 10 uM using KKKVSRSGLYRSP as substrate incubated for 40 mins in presence of [gamma-33P]ATP at Km concentration by radiometric assay relative to control
[8] = target: ALK tyrosine kinase receptor (Homo sapiens) (UniProt Q9UM73); assay: Inhibition of human recombinant ALK (1058 to end residues) assessed as residual activity at 10 uM using KKKSPGEYVNIEF as substrate incubated for 40 mins in presence of [gamma-33P]ATP at Km concentration by radiometric assay relative to control
[9] = Half life in rat microsomes at 1 uM in presence of NADPH; format: ADME, Microsome
[10] = target: Mitogen-activated protein kinase kinase kinase 9 (Homo sapiens) (UniProt P80192); assay: Inhibition of recombinant human MLK1 (134 to 414 residues) assessed as residual activity at 10 uM using casein as substrate incubated for 40 mins in presence of [gamma-33P]ATP at Km concentration by radiometric assay relative to control
[11] = target: PI3K p110 beta/p85 alpha (Homo sapiens) (UniProt P27986+P42338); assay: Inhibition of recombinant full length human PI3K p110beta/p85alpha assessed as residual activity at 10 uM incubated for 40 mins in presence of [gamma-33P]ATP at Km concentration by radiometric assay relative to control; format: protein-complex assay
[12] = target: Serine/threonine-protein kinase PLK3 (Homo sapiens) (UniProt Q9H4B4); assay: Inhibition of recombinant human Plk3 (19 to 301 residues) assessed as residual activity at 10 uM using casein as substrate incubated for 40 mins in presence of [gamma-33P]ATP at Km concentration by radiometric assay relative to control
[13] = target: PI3-kinase p110-alpha/p85-alpha (Homo sapiens) (UniProt P27986+P42336); assay: Inhibition of recombinant full length human PI3K p110alpha/p85alpha assessed as residual activity at 10 uM incubated for 40 mins using phosphatidylinositol-4,5 bisphosphate as substrate in presence of [gamma-33P]ATP at Km concentration by radiometric assay relative to control; format: protein-complex assay
Homo sapiens [14] = species on record: Homo sapiens; assay: Inhibition of recombinant human PRAK 5 R291E mutant assessed as residual activity at 10 uM using KKLRRTLSVA as substrate incubated for 40 mins in presence of [gamma-33P]ATP at Km concentration by radiometric assay relative to control
[15] = target: Cyclin-dependent kinase 1/cyclin B1 (Homo sapiens) (UniProt P06493+P14635); assay: Inhibition of human full length recombinant CDK1/cyclinB assessed as residual activity at 10 uM using Histone H1 as substrate incubated for 40 mins in presence of [gamma-33P]ATP at Km concentration by radiometric assay relative to control; format: protein-complex assay
Homo sapiens [16] = species on record: Homo sapiens; assay: Selectivity ratio of Ki for IP6K3 (unknown origin) to Ki for IP6K1 (unknown origin)
In short: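 Purified IP6K1, IP6K2 and IP6K3 were each tested in an ADP-Glo Max luminescence assay optimized for IP6K, with 1 mM ATP consumed as the kinase reaction proceeds. IC50 values from each isoform were converted to Ki with the Cheng-Prusoff equation, and the Ki ratio versus IP6K1 was taken.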

[17] = target: Serine/threonine-protein kinase 10 (Homo sapiens) (UniProt O94804); assay: Inhibition of human recombinant LOK (1 to 348 residues) assessed as residual activity at 10 uM using RLGRDKYKTLRQI as substrate incubated for 40 mins in presence of [gamma-33P]ATP at Km concentration by radiometric assay relative to control
[18] = target: Insulin-like growth factor 1 receptor (Homo sapiens) (UniProt P08069); assay: Inhibition of human recombinant IGF1R (959 to end residues) assessed as residual activity at 10 uM using KKKSPGEYVNIEF as substrate incubated for 40 mins in presence of [gamma-33P]ATP at Km concentration by radiometric assay relative to control
[19] = target: Inositol hexakisphosphate kinase 1 (Homo sapiens, UniProt Q92551); assay: Inhibition of IP6K1 (unknown origin) incubated for 30 mins using IP6 as substrate in presence of ATP by ADP-Glo reagent based luminescence assay; details: read-out: IC50
In short: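 Luminescent ADP-Glo Max format adapted for IP6K, with purified enzyme and ATP at 1 mM, which is consumed as the kinase reaction proceeds. IC50 taken from the resulting inhibition data.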

[20] = target: Mitogen-activated protein kinase 14 (Homo sapiens) (UniProt Q16539); assay: Inhibition of recombinant full length human SAPK2alpha assessed as residual activity at 10 uM using myelin basic protein as substrate incubated for 40 mins in presence of [gamma-33P]ATP at Km concentration by radiometric assay relative to control
Homo sapiens [21] = species on record: Homo sapiens; assay: Inhibition of recombinant human PKBalpha S478G mutant assessed as residual activity at 10 uM using GRPRTSSFAEGKK as substrate incubated for 40 mins in presence of [gamma-33P]ATP at Km concentration by radiometric assay relative to control

Ribosomal protein S6 kinase alpha-4 (Homo sapiens), sequence (O75676 whole entry, looked up): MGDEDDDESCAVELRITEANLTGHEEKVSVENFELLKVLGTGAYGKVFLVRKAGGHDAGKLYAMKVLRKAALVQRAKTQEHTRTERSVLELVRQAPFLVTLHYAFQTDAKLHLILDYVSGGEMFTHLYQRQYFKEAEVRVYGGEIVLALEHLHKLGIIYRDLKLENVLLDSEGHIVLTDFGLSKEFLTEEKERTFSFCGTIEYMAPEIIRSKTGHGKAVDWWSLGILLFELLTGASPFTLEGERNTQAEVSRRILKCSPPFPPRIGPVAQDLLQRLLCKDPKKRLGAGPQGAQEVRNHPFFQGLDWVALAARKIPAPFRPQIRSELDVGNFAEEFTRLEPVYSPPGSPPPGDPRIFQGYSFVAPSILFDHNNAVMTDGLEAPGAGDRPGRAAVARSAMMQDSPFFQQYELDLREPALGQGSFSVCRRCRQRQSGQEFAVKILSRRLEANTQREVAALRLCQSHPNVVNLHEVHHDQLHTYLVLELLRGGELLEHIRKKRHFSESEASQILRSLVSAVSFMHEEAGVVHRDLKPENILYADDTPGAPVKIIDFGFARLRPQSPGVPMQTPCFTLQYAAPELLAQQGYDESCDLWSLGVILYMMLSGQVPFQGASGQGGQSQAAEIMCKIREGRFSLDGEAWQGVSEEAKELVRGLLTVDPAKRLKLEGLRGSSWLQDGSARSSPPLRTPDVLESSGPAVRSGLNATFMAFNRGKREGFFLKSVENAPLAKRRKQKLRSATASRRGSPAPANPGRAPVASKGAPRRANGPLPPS
Cyclin-dependent kinase 1/cyclin B1 (Homo sapiens), sequence (P06493 whole entry, looked up): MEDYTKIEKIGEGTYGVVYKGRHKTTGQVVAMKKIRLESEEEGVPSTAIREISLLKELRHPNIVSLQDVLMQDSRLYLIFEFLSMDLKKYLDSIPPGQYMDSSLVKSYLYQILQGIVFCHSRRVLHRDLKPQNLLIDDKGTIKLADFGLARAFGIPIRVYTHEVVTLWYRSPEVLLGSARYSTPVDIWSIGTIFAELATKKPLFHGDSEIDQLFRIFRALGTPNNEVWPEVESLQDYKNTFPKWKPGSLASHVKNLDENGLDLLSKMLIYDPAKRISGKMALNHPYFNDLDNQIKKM
Cyclin-dependent kinase 1/cyclin B1 (Homo sapiens), sequence (P14635 whole entry, looked up): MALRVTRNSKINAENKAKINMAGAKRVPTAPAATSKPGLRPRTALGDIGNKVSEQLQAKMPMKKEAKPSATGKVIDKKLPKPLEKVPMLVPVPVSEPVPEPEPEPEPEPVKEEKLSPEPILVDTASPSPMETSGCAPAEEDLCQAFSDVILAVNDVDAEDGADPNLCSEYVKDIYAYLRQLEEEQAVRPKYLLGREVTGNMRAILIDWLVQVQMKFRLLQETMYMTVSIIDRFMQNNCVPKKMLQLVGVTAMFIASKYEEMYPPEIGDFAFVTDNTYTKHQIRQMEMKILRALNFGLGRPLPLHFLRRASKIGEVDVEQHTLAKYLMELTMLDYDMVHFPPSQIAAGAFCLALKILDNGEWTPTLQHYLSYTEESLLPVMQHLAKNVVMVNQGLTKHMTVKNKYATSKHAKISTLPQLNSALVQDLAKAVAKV
Mitogen-activated protein kinase 14 (Homo sapiens), sequence (Q16539 whole entry): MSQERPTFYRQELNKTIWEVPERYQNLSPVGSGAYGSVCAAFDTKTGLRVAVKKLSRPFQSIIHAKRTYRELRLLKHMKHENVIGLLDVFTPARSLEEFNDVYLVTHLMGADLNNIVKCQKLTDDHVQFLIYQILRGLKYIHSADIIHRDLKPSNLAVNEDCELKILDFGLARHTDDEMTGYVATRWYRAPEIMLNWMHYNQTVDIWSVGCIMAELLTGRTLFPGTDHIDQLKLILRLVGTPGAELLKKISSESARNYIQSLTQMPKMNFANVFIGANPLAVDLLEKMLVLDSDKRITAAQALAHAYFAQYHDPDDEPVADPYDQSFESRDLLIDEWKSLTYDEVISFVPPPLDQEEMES
Serine/threonine-protein kinase Chk1 (Homo sapiens), sequence (O14757 whole entry): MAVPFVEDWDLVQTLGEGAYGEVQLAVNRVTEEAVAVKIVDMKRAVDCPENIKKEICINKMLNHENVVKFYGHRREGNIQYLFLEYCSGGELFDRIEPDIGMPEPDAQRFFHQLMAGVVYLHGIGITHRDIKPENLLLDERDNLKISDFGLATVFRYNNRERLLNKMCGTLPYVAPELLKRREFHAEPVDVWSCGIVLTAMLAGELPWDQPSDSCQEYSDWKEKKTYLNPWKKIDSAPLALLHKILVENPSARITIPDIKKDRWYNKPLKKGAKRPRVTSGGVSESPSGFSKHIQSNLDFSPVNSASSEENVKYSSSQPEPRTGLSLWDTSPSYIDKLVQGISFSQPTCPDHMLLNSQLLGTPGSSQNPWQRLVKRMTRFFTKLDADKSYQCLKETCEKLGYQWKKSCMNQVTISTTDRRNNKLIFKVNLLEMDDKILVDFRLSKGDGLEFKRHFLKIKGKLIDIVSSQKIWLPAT
PI3K p110 beta/p85 alpha (Homo sapiens), sequence (P27986 2-724 limits assumed): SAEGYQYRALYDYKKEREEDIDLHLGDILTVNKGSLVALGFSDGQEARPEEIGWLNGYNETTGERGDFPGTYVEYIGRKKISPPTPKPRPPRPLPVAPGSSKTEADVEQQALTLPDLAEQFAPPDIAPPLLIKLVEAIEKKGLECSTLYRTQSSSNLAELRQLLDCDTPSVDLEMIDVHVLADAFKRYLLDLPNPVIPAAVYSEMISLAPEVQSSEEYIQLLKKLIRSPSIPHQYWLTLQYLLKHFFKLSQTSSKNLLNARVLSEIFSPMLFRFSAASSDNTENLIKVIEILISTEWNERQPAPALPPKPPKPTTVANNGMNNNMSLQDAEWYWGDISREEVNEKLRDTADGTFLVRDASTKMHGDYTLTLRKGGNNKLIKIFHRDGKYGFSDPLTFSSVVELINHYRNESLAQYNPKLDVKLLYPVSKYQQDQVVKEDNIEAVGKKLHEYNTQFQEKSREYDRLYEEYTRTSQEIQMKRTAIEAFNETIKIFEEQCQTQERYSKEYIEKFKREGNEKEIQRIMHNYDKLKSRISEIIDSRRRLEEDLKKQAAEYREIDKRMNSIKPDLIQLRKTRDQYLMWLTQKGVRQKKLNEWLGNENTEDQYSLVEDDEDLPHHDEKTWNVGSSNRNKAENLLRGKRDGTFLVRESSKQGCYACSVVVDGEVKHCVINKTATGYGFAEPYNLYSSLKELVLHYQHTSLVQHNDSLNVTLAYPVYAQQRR
PI3K p110 beta/p85 alpha (Homo sapiens), sequence (P42338 whole entry partner, the tested form may be a part): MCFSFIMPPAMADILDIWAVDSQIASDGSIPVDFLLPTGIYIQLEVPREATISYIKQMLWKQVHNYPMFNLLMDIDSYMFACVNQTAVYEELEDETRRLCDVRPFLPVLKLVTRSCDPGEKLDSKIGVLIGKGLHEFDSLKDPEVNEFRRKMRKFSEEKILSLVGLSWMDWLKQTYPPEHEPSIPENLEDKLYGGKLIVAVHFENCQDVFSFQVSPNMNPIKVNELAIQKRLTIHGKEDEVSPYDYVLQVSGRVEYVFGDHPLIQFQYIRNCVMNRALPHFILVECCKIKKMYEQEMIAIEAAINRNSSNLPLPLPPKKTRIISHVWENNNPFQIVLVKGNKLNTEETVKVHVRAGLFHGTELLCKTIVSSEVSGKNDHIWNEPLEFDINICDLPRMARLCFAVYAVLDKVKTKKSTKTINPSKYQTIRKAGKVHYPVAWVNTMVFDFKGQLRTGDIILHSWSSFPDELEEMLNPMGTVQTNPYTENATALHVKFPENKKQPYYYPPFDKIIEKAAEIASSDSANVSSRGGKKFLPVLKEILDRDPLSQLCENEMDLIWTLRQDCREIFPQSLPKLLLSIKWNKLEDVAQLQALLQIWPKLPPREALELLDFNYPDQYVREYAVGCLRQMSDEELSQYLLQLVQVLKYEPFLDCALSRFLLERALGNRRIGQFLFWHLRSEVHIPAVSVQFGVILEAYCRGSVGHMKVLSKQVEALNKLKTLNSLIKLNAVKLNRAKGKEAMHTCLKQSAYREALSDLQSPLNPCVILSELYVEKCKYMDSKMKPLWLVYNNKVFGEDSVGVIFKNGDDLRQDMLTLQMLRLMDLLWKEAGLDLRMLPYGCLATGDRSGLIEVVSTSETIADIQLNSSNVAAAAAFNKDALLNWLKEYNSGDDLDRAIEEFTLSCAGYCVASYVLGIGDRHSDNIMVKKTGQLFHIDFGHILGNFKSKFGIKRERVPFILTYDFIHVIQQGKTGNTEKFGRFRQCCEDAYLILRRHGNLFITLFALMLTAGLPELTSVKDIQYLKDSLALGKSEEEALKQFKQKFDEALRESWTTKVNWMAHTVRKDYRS
Tyrosine-protein kinase receptor TYRO3 (Homo sapiens), sequence (Q06418 whole entry): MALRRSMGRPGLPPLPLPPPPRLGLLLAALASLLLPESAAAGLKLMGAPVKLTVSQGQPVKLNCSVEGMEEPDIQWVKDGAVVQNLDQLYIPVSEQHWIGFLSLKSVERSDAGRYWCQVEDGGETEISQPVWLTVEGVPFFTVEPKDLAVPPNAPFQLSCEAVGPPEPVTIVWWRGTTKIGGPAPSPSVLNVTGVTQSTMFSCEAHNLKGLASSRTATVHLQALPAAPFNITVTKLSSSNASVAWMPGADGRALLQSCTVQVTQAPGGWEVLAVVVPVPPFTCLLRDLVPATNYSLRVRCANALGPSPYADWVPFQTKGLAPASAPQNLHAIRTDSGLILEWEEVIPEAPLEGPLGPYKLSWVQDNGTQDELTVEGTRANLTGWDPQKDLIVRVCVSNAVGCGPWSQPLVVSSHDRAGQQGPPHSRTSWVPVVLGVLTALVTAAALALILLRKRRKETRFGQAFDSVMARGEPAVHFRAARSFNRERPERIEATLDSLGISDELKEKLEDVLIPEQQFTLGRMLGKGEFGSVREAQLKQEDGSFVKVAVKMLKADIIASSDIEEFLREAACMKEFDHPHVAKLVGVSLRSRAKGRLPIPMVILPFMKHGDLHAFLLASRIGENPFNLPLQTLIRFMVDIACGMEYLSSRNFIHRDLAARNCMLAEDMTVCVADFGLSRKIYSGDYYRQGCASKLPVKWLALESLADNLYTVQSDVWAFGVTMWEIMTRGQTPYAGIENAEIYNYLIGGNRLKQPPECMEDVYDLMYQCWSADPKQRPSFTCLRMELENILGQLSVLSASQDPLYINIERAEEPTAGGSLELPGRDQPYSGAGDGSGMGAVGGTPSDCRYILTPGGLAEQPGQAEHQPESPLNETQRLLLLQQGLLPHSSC

COc1ccc2c(CCNc3nc(NCc4ccc(=O)[nH]c4)c4nc[nH]c4n3)c[nH]c2c1
Activity [1]: 75% | Activity [2]: 69% | Activity [3]: 91% | Activity [4]: 96% | Activity [5]: 96% | Activity [6]: 79% | Activity [7]: 91% | Activity [8]: 88% | t1/2 [9]: 38 min | Activity [10]: 24% | Activity [11]: 93% | Activity [12]: 109% | Activity [13]: 99% | Activity (Homo sapiens [14]): 87% | Activity [15]: 83% | Ratio Ki (Homo sapiens [16]): 48.1 | Activity [17]: 97% | Activity [18]: 86% | IC50 [19]: 750 nM | Activity [20]: 92% | Activity (Homo sapiens [21]): 84%
